Source: PubChem
Only some compounds are listed: those with a hit (about 2.3% of all), similar ones and a draw of the others.
TRPC4 block: blocks the mouse TRPC4 cation channel; actives 0.39% (n = 300,000); HEK293 TRPC4beta/mu-opioid, DAMGO-evoked Fluo4 calcium flux; hits give low values; B-score at 10 µM; Q9QUQ5;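 active = B-score over 3 SD under the library average, no early fluorescence shift, positive overall ratio signal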
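Assay system: HEK293 cells with stable TRPC4beta plus mu-opioid receptor expression; Probe or stimulus: DAMGO in two steps, submaximal then maximal; Dosing: single-point compound dosing; Measured by: Fluo4 calcium-dye fluorescence, kinetic read; Read-out basis: B score from integrated Fluo4 fluorescence ratio.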
TRPC6 act: mouse TRPC6 channel activation; HEK293-TRPC6 membrane potential dye fluorescence; hits give high values; Q61143; B-score at 10 µM; actives 0.13% (n = 310,000);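 active = B-score of the integrated fluorescence ratio above library mean plus 3 SD, and starting fluorescence ratio within library mean plus 5 SD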;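 also: higher score means more depolarization so channel activation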
Target sequence (Q61143 whole entry, looked up): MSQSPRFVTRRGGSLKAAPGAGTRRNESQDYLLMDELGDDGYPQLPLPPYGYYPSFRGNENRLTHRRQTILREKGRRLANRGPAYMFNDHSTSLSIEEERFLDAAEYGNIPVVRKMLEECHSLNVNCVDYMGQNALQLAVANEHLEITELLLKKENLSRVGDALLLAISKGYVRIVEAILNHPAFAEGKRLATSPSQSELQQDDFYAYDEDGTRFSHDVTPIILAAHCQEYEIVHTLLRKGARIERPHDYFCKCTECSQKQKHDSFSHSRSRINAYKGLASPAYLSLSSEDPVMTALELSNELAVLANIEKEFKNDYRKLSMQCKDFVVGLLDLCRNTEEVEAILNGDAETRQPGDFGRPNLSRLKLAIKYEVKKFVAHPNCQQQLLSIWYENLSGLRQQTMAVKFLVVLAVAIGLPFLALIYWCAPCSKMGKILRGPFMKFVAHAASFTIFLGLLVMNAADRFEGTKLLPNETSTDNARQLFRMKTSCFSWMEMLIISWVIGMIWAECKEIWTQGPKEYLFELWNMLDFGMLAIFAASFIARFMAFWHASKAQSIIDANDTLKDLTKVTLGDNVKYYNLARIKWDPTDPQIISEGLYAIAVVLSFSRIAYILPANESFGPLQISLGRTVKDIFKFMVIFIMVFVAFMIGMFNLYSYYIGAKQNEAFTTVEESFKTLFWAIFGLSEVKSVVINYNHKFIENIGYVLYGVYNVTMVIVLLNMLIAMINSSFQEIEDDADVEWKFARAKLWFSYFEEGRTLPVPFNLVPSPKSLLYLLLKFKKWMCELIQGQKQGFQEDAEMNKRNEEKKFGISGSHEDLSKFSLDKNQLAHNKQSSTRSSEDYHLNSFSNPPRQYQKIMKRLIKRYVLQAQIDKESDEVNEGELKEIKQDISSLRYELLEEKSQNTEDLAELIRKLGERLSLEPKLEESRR
TRPC6 inh: blocks the mouse TRPC6 cation channel | Q61143 | HEK293-TRPC6, membrane potential dye, ACh-evoked depolarization; hits give low values | B-score at 10 µM | actives 1.1% (n = 310,000) | AID 2553;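 active = B-score under library mean minus 3 SD, initial fluorescence not abnormally high, positive integrated signal ratio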;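 also: B-score derived from integrated fluorescence ratio over the kinetic read; more negative B-score means stronger inhibition of depolarization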
TRPC4 act: activators of mouse TRPC4 channel; Q9QUQ5; HEK293 TRPC4beta/mu-opioid, Fluo4 calcium fluorescence; hits give high values; B-score at 10 µM; actives 0.49% (n = 310,000);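 active = B-score above 5 SD of library B-scores, and initial fluorescence ratio not above library mean plus 5 SD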;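 also: positive B-score marks a calcium rise read as TRPC4 activation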
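system = HEK293 cells stably co-expressing mouse TRPC4beta and mu-opioid receptor | schedule = Fluo4 dye loading 45 min at room temperature, 110 s recording | measure = B-scored integrated calcium fluorescence ratio | signal = Fluo4 calcium-sensitive dye fluorescence, kinetic, 1 Hz baseline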
TRPC4 PAM: allosteric potentiators of mouse TRPC4 channel; Q9QUQ5; HEK293 TRPC4beta/mu-opioid, DAMGO EC20, Fluo-4 Ca2+ flux; hits give high values; B-score at 10 µM; actives 0.42% (n = 310,000); AID 2227;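 active = B-score of calcium response area above 5 SD of library B-scores, with initial fluorescence ratio within 5 SD of library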;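 also: B-score of integrated fluorescence ratio over time as area under calcium response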
TRPC4 spec 2: second check of whether TRPC6 inhibitors also affect mouse TRPC4; HEK293 TRPC4/MOR, membrane potential dye fluorescence; channel activated by saturating DAMGO dose; shares compounds with TRPC6 inh; actives 42% (n = 920); inhibition, % at 10 µM; AID 2776;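 active = compounds whose fluorescence signal differed from control wells by over 3 SD, either direction, in both duplicate plates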
TRPC4 spec: mouse TRPC4 off-target activity of TRPC6 inhibitors; shares compounds with TRPC6 inh; HEK293 TRPC4/mu-opioid, membrane potential fluorescence; actives 61% (n = 920); activity change, negative = inhibition, % at 10 µM; AID 2777;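 active = rise or fall in signal beyond 3 SD of buffer-only wells in both replicate plates, either sign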;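 also: integrated kinetic ratio of fluorescence range over baseline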
HEK293 MPD ctr 2-1: second counter-screen for TRPC6 inhibitors: parental HEK293 cells; signal change vs control, % at 10 µM; actives 31% (n = 920); shares compounds with TRPC6 inh; AID 2779; parental HEK293 membrane potential dye fluorescence; maximal acetylcholine challenge after compound addition;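 active = membrane potential signal moving either way by over 3 SD of the maximum-effect control, in both duplicate plates, meaning non-specific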
HEK293 MPD ctr-1: parental HEK293 nonspecific activity of TRPC6 inhibitors; shares compounds with TRPC6 inh; parental HEK293 membrane potential dye fluorescence; membrane potential signal change, % at 10 µM; actives 60% (n = 920);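 active = membrane potential signal shifting up or down by more than 3 SD of buffer-only wells, on both duplicate plates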
HEK293 MPD ctr-2: counter-screen for TRPC6 modulators: effect in parental HEK293 cells; shares compounds with TRPC6 inh; membrane potential dye fluorescence; membrane potential signal change, % at 10 µM; actives 51% (n = 2,400);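 active = membrane potential signal moves up or down beyond 5 SD from buffer-only wells, on both duplicate plates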
HEK293 MPD ctr 2-2: second check of TRPC6 modulator effects in parental HEK293 cells; inhibition, % at 10 µM; actives 14% (n = 2,400); shares compounds with TRPC6 inh; AID 488926; membrane potential dye fluorescence; after compound, maximal acetylcholine stimulation;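 active = membrane potential signal drops by more than 5 SD from the mean control signal, in both duplicate plates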;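 also: plate controls were acetylcholine ECmax control wells for no effect and buffer only wells for full effect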
TRPC4 ctr mod: selectivity of TRPC6 modulators against mouse TRPC4; shares compounds with TRPC6 inh; HEK293 TRPC4/mu-opioid, membrane potential fluorescence; percent change from control (negative = decrease, positive = increase), % at 10 µM; actives 69% (n = 2,400);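 active = membrane potential signal moved up or down beyond 5 SD of buffer control wells, in both duplicate plates, actives on both sides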;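 also: plate controls were assay buffer wells for no effect and DAMGO maximal-effect wells for full effect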
TRPC4/MOR inh 2: mouse TRPC4 off-target activity of TRPC6 modulators, second screen | shares compounds with TRPC6 inh | HEK293 TRPC4/mu-opioid, membrane potential dye fluorescence; stimulated with maximal-effect DAMGO | inhibition, % at 10 µM | actives 55% (n = 2,400) | AID 488928;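 active = drop in membrane potential signal beyond 5 SD of the control wells in both duplicate plates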;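 also: TRPC4 counter screen for TRPC6 hits run under conditions tuned for TRPC6 not TRPC4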
TRPC6 inh conf: confirmation of mouse TRPC6 inhibitors | actives 43% (n = 3,300) | shares compounds with TRPC6 inh | inhibition, % at 10 µM | HEK293-TRPC6, membrane potential dye, ACh-evoked depolarization;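 active = fluorescence ratio falls more than 5 SD below the full-stimulation control mean, in both duplicate runs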;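 also: integrated fluorescence ratio of peak minus minimum over baseline after agonist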
TRPC6 act confirm: mouse TRPC6 activator confirmation | actives 11% (n = 2,800) | shares compounds with TRPC6 inh | activation, % at 10 µM | HEK293-TRPC6 membrane potential dye fluorescence, FDSS;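 active = ratio signal rise beyond 5 SD above unstimulated control wells' mean, seen in both duplicate runs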;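 also: plate controls were buffer EC0 wells for no effect and acetylcholine ECmax response for full effect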
An asterisk follows results filed as active; i = inactive; x = not tested or not shown.

SMILES | TRPC4 block | TRPC6 act | TRPC6 inh | TRPC4 act | TRPC4 PAM | HEK293 MPD ctr-2 | HEK293 MPD ctr 2-2 | TRPC4 ctr mod | TRPC4/MOR inh 2 | TRPC6 inh conf | TRPC6 act confirm | others
CN1CCC=C(C(=O)N2c3ccccc3Sc3ccc(Cl)cc32)C1 | i | i | -5.4* | i | i | 118%* | i | 16%* | 38%* | 41%* | x
CC(Oc1ccc(C(=O)c2ccc(F)cc2)cc1)C(=O)N1CCOCC1 (configuration not stated) | i | i | i | i | i | x | x | x | x | x | x
O=C(Nc1ccccc1NC(=O)c1c(F)cccc1F)c1c(F)cccc1F | i | i | -5.8* | i | i | i | i | i | i | i | i
COC(=O)c1c(-c2ccc3ccccc3c2)csc1NC(=O)Cc1ccc(OC)c(OC)c1 | i | i | -5.8* | i | i | i | i | i | i | i | i
Cc1ccc2sc(N(CCCN(C)C)C(=O)c3nc4ccccc4s3)nc2c1C | i | i | i | i | i | x | x | x | x | x | x
OC1(c2cccs2)CN(c2ccc(Br)cc2)C2=[N+]1CCCS2 (configuration not stated) | i | i | i | i | i | x | x | x | x | x | x
OCc1cc(-c2ccc(Cl)c(Cl)c2)on1 | i | i | i | i | i | x | x | x | x | x | x
Cc1ccc2nc(C)c3c(c2c1)SCC3 | i | i | -5.2* | i | i | -170%* | i | -36%* | 38%* | i | i
Cc1ccccc1N(C(=O)c1ccccn1)C(C(=O)NCc1ccccc1)c1cccnc1 (configuration not stated) | i | i | i | i | i | x | x | x | x | x | x
C=CCc1ccccc1OCC(O)CN1CCN(c2ccc(OC)cc2)CC1 (configuration not stated) | i | i | -5.3* | i | i | i | i | i | 54%* | 60%* | i
COc1ccc(CCn2c(=N)c(C(=O)NCCN3CCOCC3)cc3c(=O)n4ccccc4nc32)cc1OC | i | i | -5.6* | i | i | 152%* | 109%* | 54%* | 44%* | 64%* | x
O=C(NCc1cccnc1)/C(=C/c1ccc(Cl)cc1)NC(=O)c1ccccc1 | i | i | -5.6* | i | i | i | i | i | i | i | i
COc1ccc(C(=O)C2CCCN(C(=O)/C=C/c3cnc[nH]3)C2)c(C)c1 (configuration not stated) | i | i | i | i | i | x | x | x | x | x | x
CCN(CC)CCCNC(=O)CCC(=O)Nc1ccc2nc(N3CCC(C)CC3)cc(C)c2c1 | i | i | -6.1* | i | i | 136%* | i | 22%* | i | i | x
CC(=O)N(Cc1ccccc1)Cc1cn(CCC#N)nc1-c1cccc([N+](=O)[O-])c1 | i | i | i | i | i | x | x | x | x | x | x
O=C(c1cccs1)N1CCCC(c2nc3c(nnn3Cc3ccc(F)cc3)c(=O)[nH]2)C1 (configuration not stated) | i | i | -7.5* | i | i | x | x | x | x | i | i | TRPC4 spec 2=i;TRPC4 spec=i;HEK293 MPD ctr 2-1=i;HEK293 MPD ctr-1=i
O=C(NC1CCCCC1)C1CCCN1S(=O)(=O)c1ccc(F)cc1 (configuration not stated) | i | i | -8.1* | i | i | x | x | x | x | i | i | TRPC4 spec 2=i;TRPC4 spec=i;HEK293 MPD ctr 2-1=i;HEK293 MPD ctr-1=i
c1cc2c3c(cccc3c1)C(N1CCCCCC1)=N2 | i | i | -12* | i | i | -208%* | i | -46%* | 68%* | i | i
COc1cc(/C=C/c2nc3ccc([N+](=O)[O-])cc3s2)ccc1OCC(=O)O | i | i | -6.7* | i | i | -69%* | i | -20%* | i | i | i
CN1CCCC1CCNc1ccc2oc3ccccc3c(=O)c2c1 (configuration not stated) | i | i | -5.6* | i | i | 178%* | i | 14%* | 44%* | 44%* | x
CCCCNC(=O)C1CCC(CNS(=O)(=O)c2ccc(C)cc2)CC1 (configuration not stated) | i | i | i | i | i | x | x | x | x | x | x
COc1ccc2c(c1)c(/C=N/Nc1nc3ccccc3[nH]1)c(C)n2C | i | i | -8.2* | i | i | -122%* | i | -36%* | 75%* | 38%* | i
CC(C)c1ccc(N2C(=O)CC(Sc3nc4ccccc4o3)C2=O)cc1 (configuration not stated) | i | i | -7.4* | i | i | x | x | x | x | i | i | TRPC4 spec 2=i;TRPC4 spec=i;HEK293 MPD ctr 2-1=i;HEK293 MPD ctr-1=i
Cc1cccc(CS(=O)(=O)c2ncc(CO)n2C)c1 | i | i | i | i | i | x | x | x | x | x | x
Fc1ccc(COc2ccc(Br)cc2CNCC2CCCO2)cc1 (configuration not stated) | i | i | i | i | i | x | x | x | x | x | x
Cc1cc(=O)oc2c(C)c(OCC(=O)NC3CCN(Cc4ccccc4)CC3)ccc12 | i | i | i | i | i | x | x | x | x | x | x
Cc1cccc(C)c1NC(=O)c1cccc2c1C(=O)N(C1CCCCC1)C2 | i | i | i | i | i | x | x | x | x | x | x
COc1ccc(Cc2nnc(N/N=C/c3ccc(O)cc3O)[nH]c2=O)cc1OC | i | i | i | i | i | x | x | x | x | x | x
